Measurements from ChEMBL document CHEMBL1127301, “Carbonyl-containing bisphosphonate esters as novel antiinflammatory and antiarthritic agents” (1994).
Values joined by “and” are separate entries in the source; they are usually repeats but may differ in a detail not shown here. Equal entries are not always repeated.

Assays:
Format in all cases: functional
[1] = system: Mus musculus; assay: Decreased wet tissue weight of DTH-GRA from mice was determined after (sc) administration of a dose of 100 mg/kg after 9 days; conditions: for inhibition in vivo at 100 mg/kg: Mus musculus, sc, 216 h
In short: (§1)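 Groups of 10 female CF-1 mice (25 g) were sensitized sc over the inguinal node with mBSA/Freund's incomplete adjuvant/dextran. Three weeks later, two 6 mm hydroxyapatite discs soaked in mBSA (30 mg/mL) were implanted sc in the dorsum. Drug was given sc in the scruff. After 9 days, granulomas were excised and wet/dry weights compared with vehicle controls as percent inhibition.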

[2] = system: Mus musculus; assay: Decreased dry tissue weight of DTH-GRA from mice was determined after (sc) administration of a dose of 10 mg/kg after 9 days; in short: as §1
[3] = system: Mus musculus; assay: Compound was tested for the suppression of Antigen-Induced Arthritis in mice after 28 days, which were dosed 10 mg/kg subcutaneously; conditions: sc, 672 h, route subcutaneous
In short: (§2)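 mBSA-sensitized mice were boosted after 7 days and, 14 days later, challenged intraarticularly with 200 μg mBSA in saline in the left rear stifle. Drug in sterile saline was given sc in the scruff from day 0 on a 5-of-7-day regimen to day 28. H&E sagittal joint sections were graded 1–5 for inflammation, pannus, and cartilage/bone erosion; results are percent inhibition.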

[4] = system: Mus musculus; assay: Decreased wet tissue weight of DTH-GRA from mice was determined after (sc) administration of a dose of 10 mg/kg after 9 days; in short: as §1
[5] = system: Mus musculus; assay: Compound was tested for the suppression of Antigen-Induced Arthritis in mice after 28days, which were dosed 100 mg/kg subcutaneously;; conditions: sc, 672 h, route subcutaneous; in short: as §2
[6] = system: Mus musculus; assay: Compound was tested for the suppression of Antigen-Induced Arthritis in mice after 28days, at a dose of 100 mg/kg administered subcutaneously; p<0.001; conditions: sc, 672 h, route subcutaneous; in short: as §2
[7] = system: Mus musculus; assay: Decreased dry tissue weight of DTH-GRA from mice was determined after (sc) administration of a dose of 100 mg/kg after 9 days; conditions: 216 h; in short: as §1
[8] = system: Mus musculus; assay: Compound was tested for the suppression of Antigen-Induced Arthritis in mice after 28days, which were dosed 100 mg/kg subcutaneously; conditions: sc, 672 h, route subcutaneous; in short: as §2
[9] = system: Mus musculus; assay: Compound was tested for the suppression of Antigen-Induced Arthritis in mice after 28days, at a dose of 100 mg/kg administered subcutaneously; conditions: sc, 672 h, route subcutaneous; in short: as §2
[10] = system: Mus musculus; assay: Compound was tested for the suppression of Antigen-Induced Arthritis in mice after 28 days, at a dose of 25 mg/kg administered subcutaneously; conditions: sc, 672 h, route subcutaneous; in short: as §2
[11] = system: Mus musculus; assay: Compound was tested for the suppression of Antigen-Induced Arthritis in mice after 28 days, at a dose of 50 mg/kg administered subcutaneously; conditions: sc, 672 h, route subcutaneous; in short: as §2
[12] = system: Mus musculus; assay: Compound was tested for the suppression of Antigen-Induced Arthritis in mice after 28days, at a dose of 10 mg/kg administered subcutaneously; conditions: sc, 672 h, route subcutaneous; in short: as §2
[13] = system: Mus musculus; assay: Decreased dry tissue weight of DTH-GRA from mice was determined after (sc) administration of a dose of 100 mg/kg
In short: (§3)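 Groups of 10 female CF-1 mice (25 g) sensitized sc over the inguinal lymph node with mBSA emulsion (saline, Freund's incomplete adjuvant, dextran). Three weeks later, two hydroxyapatite discs (6 mm) soaked in mBSA (30 mg/mL saline) implanted sc bilaterally in the dorsum. Compound given sc in scruff of neck in saline vehicle. Granulomas excised after 9 days; wet and dry weights expressed as percent inhibition versus vehicle-dosed controls.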

[14] = system: Mus musculus; assay: Decreased wet tissue weight of DTH-GRA from mice was determined after (sc) administration of a dose of 50 mg/kg; in short: as §3
[15] = system: Mus musculus; assay: Decreased wet tissue weight of DTH-GRA from mice was determined after (sc) administration of a dose of 100 mg/kg; in short: as §3
[16] = system: Mus musculus; assay: Decreased wet tissue weight of DTH-GRA from mice was determined after (sc) administration of a dose of 200 mg/kg; in short: as §3
[17] = system: Mus musculus; assay: Decreased wet tissue weight of DTH-GRA from mice was determined after (sc) administration of a dose of 25 mg/kg; in short: as §3
[18] = system: Mus musculus; assay: Decreased dry tissue weight of DTH-GRA from mice was determined after (sc) administration of a dose of 50 mg/kg; in short: as §3
[19] = system: Mus musculus; assay: Decreased dry tissue weight of DTH-GRA from mice was determined after (sc) administration of a dose of 25 mg/kg; in short: as §3
[20] = system: Mus musculus; assay: Decreased dry tissue weight of DTH-GRA from mice was determined after (sc) administration of a dose of 200 mg/kg; in short: as §3

`CCOP(=O)(OCC)C(CC1CCCC(c2ccccc2)C1=O)P(=O)(OCC)OCC` (centres undefined) gave an inhibition in vivo at 100 mg/kg [1] of 50%.
`CCOC(=O)C(CC(P(=O)(OCC)OCC)P(=O)(OCC)OCC)C(=O)c1ccccc1` (centres undefined) was tested, and the inhibition in vivo at 100 mg/kg [1] was 77%.
For `CCOP(=O)(OCC)C(CC(=O)C(=O)c1ccccc1)P(=O)(OCC)OCC`, the Inhibition [2] was 45% and 54% and 49% and 38% and 27%, the inhibition in vivo at 10 mg/kg [3] was 12% and the inhibition in vivo at 100 mg/kg [1] was 49%. For the same compound, the Inhibition [4] was 56% and 49% and 43% and 28%.
Compound `CCOP(=O)(OCC)C(CC(C(=O)OC)c1ccccc1O)P(=O)(OCC)OCC` (centres undefined) has an inhibition in vivo at 100 mg/kg [1] of 5%.
`CCOP(=O)(OCC)C(CC1Cc2ccccc2C1=O)P(=O)(OCC)OCC` (centres undefined) was tested, and the inhibition in vivo at 100 mg/kg [1] was 0%.
`CCOP(=O)(OCC)C(CC(C(=O)Nc1ccccc1)C(=O)c1ccccc1)P(=O)(OCC)OCC` (centres undefined) gave an inhibition in vivo at 100 mg/kg [1] of 3%.
`CCOP(=O)(OCC)C(CC1CCCC(C)C1=O)P(=O)(OCC)OCC` (centres undefined) gave an inhibition in vivo at 100 mg/kg [5] of 46% and an inhibition in vivo at 100 mg/kg [1] of 25%.
`CCOP(=O)(OCC)C(CC(C#N)c1cccc2ccccc12)P(=O)(OCC)OCC` (centres undefined) gave an inhibition in vivo at 100 mg/kg [1] of 0%.
Work on `CCOP(=O)(OCC)C(CC1C(=O)c2ccccc2SC1C)P(=O)(OCC)OCC` (centres undefined) yielded an inhibition in vivo at 100 mg/kg [1] of 33%.
With `CCOP(=O)(OCC)C(CC(C(=O)OC)c1ccccc1)P(=O)(OCC)OCC` (centres undefined) the inhibition in vivo at 100 mg/kg [1] was 8% and the inhibition in vivo at 100 mg/kg [6] was 38%.
With `CCOP(=O)(OCC)C1(P(=O)(OCC)OCC)CC(C(=O)c2ccccc2)=NN1` the inhibition in vivo at 100 mg/kg [1] was 31%.
`CCOP(=O)(OCC)C(CC(C(=O)c1ccc(OC)cc1)c1ccccn1)P(=O)(OCC)OCC` (centres undefined) gave an inhibition in vivo at 100 mg/kg [1] of 34%.
With `CCOP(=O)(OCC)C(C[C@H]1C(=O)c2ccccc2O[C@H]1c1ccccc1)P(=O)(OCC)OCC` the inhibition in vivo at 100 mg/kg [1] was 0%.
With `CCOP(=O)(OCC)C(CC(C#N)c1cccs1)P(=O)(OCC)OCC` (centres undefined) the inhibition in vivo at 100 mg/kg [1] was 40%.
`CCOP(=O)(OCC)C(CC1Sc2ccccc2C1=O)P(=O)(OCC)OCC` (centres undefined) was tested, and the inhibition in vivo at 100 mg/kg [1] was 27%.
`CCOP(=O)(OCC)C(CC1COc2ccccc2C1=O)P(=O)(OCC)OCC` (centres undefined) showed an inhibition in vivo at 100 mg/kg [1] of 67%.
Work on `CCOP(=O)(OCC)C(CC1C(=O)c2ccccc2OC1c1ccccc1)P(=O)(OCC)OCC` (centres undefined) yielded an inhibition in vivo at 100 mg/kg [7] of 47%, an inhibition in vivo at 100 mg/kg [1] of 46% and an inhibition in vivo at 100 mg/kg [8] of 21%.
With `CCOP(=O)(OCC)C(CC1CSc2ccc(C)cc2C1=O)P(=O)(OCC)OCC` (centres undefined) the inhibition in vivo at 100 mg/kg [9] was 21% and the inhibition in vivo at 100 mg/kg [1] was 28%.
Compound `CCOP(=O)(OCC)C(C[C@@H]1C(=O)c2ccccc2O[C@H]1c1ccccc1)P(=O)(OCC)OCC` has an inhibition in vivo at 100 mg/kg [1] of 67%.
`CCOP(=O)(OCC)C(CC(C(=O)c1ccccc1)c1ccccc1)P(=O)(OCC)OCC` (centres undefined) was tested, and the inhibition in vivo at 25 mg/kg [10] was 55%, the Inhibition [2] was 57% and 48% and 38% and the Inhibition ([1]; 100 mg/kg) was 51% and 44% and 35%. For the same compound, the inhibition in vivo at 100 mg/kg [1] was 48%, the inhibition in vivo at 50 mg/kg [11] was 53% and the inhibition in vivo at 100 mg/kg [8] was 52%.
With `CCOP(=O)(OCC)C(CC(C#N)c1ccccn1)P(=O)(OCC)OCC` (centres undefined) the inhibition in vivo at 10 mg/kg [12] was 2%.
In the case of `O=P(O)(O)C(Cl)(Cl)P(=O)(O)O` [CLODRONIC ACID], the inhibition in vivo at 100 mg/kg [13] is reported as 63%, the inhibition in vivo at 50 mg/kg [14] is reported as 48% and the inhibition in vivo at 100 mg/kg [15] is reported as 61%. It also gave an inhibition in vivo at 200 mg/kg [16] of 55%, an inhibition in vivo at 25 mg/kg [17] of 45% and an inhibition in vivo at 50 mg/kg [18] of 47%. It also gave an inhibition in vivo at 25 mg/kg [19] of 45%, an inhibition in vivo at 100 mg/kg [7] of 50% and an inhibition in vivo at 100 mg/kg [1] of 45%. It also gave an inhibition in vivo at 200 mg/kg [20] of 59%.
